In article PMC9177960 (Nucleic Acids Research, 2022):
One block for each molecule: values may come before it.

Legend:
[1] = target: T1, MurR/operator DNA complex (Escherichia coli, UniProt P77245); experiment: EMSA of MurR with murR-murQ intergenic region DNA; format: biochemical; conditions: for effect on MurR-DNA binding at high concentration: EMSA, 1, 10, 20, 40 mM, effect of GlcNAc-6-P at 40 mM
T1 sequence (P77245 1-285): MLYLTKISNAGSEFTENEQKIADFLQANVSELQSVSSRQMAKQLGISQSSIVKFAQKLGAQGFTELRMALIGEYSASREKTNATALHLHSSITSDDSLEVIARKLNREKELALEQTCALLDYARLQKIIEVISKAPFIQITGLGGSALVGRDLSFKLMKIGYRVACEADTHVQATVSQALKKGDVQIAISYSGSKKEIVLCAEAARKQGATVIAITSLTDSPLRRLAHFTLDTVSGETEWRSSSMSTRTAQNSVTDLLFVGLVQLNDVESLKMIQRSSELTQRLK

[2] = system: MurR binding to the operator site; conditions: previous studies; cited from earlier work
MurR = target: T2, MurR (Escherichia coli, UniProt P77245); experiment: ITC binding between MurR and ligands
T2 sequence (P77245 1-285): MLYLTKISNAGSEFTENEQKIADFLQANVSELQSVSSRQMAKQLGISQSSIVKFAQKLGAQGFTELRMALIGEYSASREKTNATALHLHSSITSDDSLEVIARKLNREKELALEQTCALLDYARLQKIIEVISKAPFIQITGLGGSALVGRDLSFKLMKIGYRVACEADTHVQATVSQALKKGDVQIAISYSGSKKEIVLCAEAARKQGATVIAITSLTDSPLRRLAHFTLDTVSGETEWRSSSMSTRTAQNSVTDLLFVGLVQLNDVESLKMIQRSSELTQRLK
Outline: (§1)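 MurR (wild type or point mutant) was expressed from pET28a in E. coli BL21(DE3), His6-tag removed with HRV3C, and gel-filtered. Protein at 50 µM in the cell; ligand at 500 µM in the syringe. Both were in 100 mM NaCl, 10 mM Tris-HCl pH 7.5, 1 mM DTT. Run at 25 °C, stirring 750 rpm, 120 s between injections. Data background-subtracted to give association constants; triplicate runs.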

mutant MurR proteins = experiment: ITC binding of GlcNAc-6-P to mutant MurR proteins; design: species or system Escherichia coli; conditions: mutant proteins of Supplementary Figure S14A and B
Outline: as §1

[3] = system: MurR-controlled eGFP expression (pUC19-murR-eGFP); experiment: CFPS eGFP fluorescent quantitation assay, WT MurR; format: biochemical, Escherichia coli; conditions: plasmid 5.8 nM, protein 1:100 molar ratio, different ligand concentrations
Outline: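 Reporter plasmid: T7 promoter, RBS, eGFP coding sequence and the murQ–murR intergenic region. MurR proteins were expressed in E. coli BL21(DE3) with an N-terminal His6 tag, which was cleaved off by HRV3C protease, then purified by size exclusion. In cell-free protein synthesis, 5.8 nM plasmid was mixed with protein at a 1:100 plasmid:protein molar ratio and graded MurNAc-6-P or GlcNAc-6-P. eGFP fluorescence was read on a real-time PCR instrument, in triplicate.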

[4] = system: mutant MurR proteins/promoter DNA complexes; experiment: EMSA of mutant MurR proteins with promoter DNA; format: biochemical, Escherichia coli; conditions: all MurR proteins (WT and mutants) at the tested concentrations
crystal structure = target: the molecule itself; experiment: crystal structure
SEC + AUC = target: the molecule itself; experiment: SEC + AUC

- effect on MurR-DNA binding at high concentration [1]: not affected
Molecule: O=S(=O)([O-])[O-].[Na+].[Na+] [sodium sulfate]

Molecule: CC(=O)N[C@H]1C(O)O[C@H](CO)[C@@H](O)[C@@H]1O[C@H](C)C(=O)N[C@@H](C)C(=O)N[C@H](CCC(=O)O)C(N)=O (mixture of isomers) [muramyl dipeptide]
- effect on MurR binding to the operator [2]: no effect

- interaction with MurR in ITC (MurR; ligand titrated into WT MurR): no interaction
Molecule: CC(=O)N[C@@H]1[C@@H](O)[C@H](O)[C@@H](CO)O[C@H]1O [GlcNAc, N-acetylglucosamine]
- effect on MurR binding to the operator [2]: no effect

Molecule: CC(=O)N[C@H]1C(O)O[C@H](COP(=O)(O)O)[C@@H](O)[C@@H]1O (stereo partly shown) [GlcNAc-6-P, N-acetylglucosamine-6-phosphate]
- association constant (Ka) values compared with WT MurR (mutant MurR proteins): Smaller
- relief of the retardation of DNA migration ([1]; EMSA, 200 nM MurR, ligand 1, 10, 100, 1000 μM): negligible
- effect on MurR-DNA binding at high concentration [1]: a certain portion of the DNA was dissociated from MurR
- Kd (MurR): 17.6 µM
- effect on eGFP fluorescence [3]: made no visible difference
- sensitivity of MurR/DNA complexes to ligand [4]: insensitive
- effect on MurR binding to the operator [2]: no effect

B1: truncated protein MurRT2 (D95 to K285) (domain or fragment, Escherichia coli MG1655, UniProt P77245 95-285, looked up)
chain: DDSLEVIARKLNREKELALEQTCALLDYARLQKIIEVISKAPFIQITGLGGSALVGRDLSFKLMKIGYRVACEADTHVQATVSQALKKGDVQIAISYSGSKKEIVLCAEAARKQGATVIAITSLTDSPLRRLAHFTLDTVSGETEWRSSSMSTRTAQNSVTDLLFVGLVQLNDVESLKMIQRSSELTQRLK
- binding result (crystal structure): binds

B2: full-length MurR (natural protein, Escherichia coli MG1655, UniProt P77245 1-285, looked up)
chain: MLYLTKISNAGSEFTENEQKIADFLQANVSELQSVSSRQMAKQLGISQSSIVKFAQKLGAQGFTELRMALIGEYSASREKTNATALHLHSSITSDDSLEVIARKLNREKELALEQTCALLDYARLQKIIEVISKAPFIQITGLGGSALVGRDLSFKLMKIGYRVACEADTHVQATVSQALKKGDVQIAISYSGSKKEIVLCAEAARKQGATVIAITSLTDSPLRRLAHFTLDTVSGETEWRSSSMSTRTAQNSVTDLLFVGLVQLNDVESLKMIQRSSELTQRLK
- stoichiometry N (SEC + AUC): 4
